# Measured values taken from ChEMBL document CHEMBL3108666, “Cytotoxic and protein kinase inhibiting nakijiquinones and nakijiquinols from the sponge Dactylospongia metachromia” (J Nat Prod, 2014).
# Calls of active or inactive are those of the source. The rule behind the calls is not given here.
# Key:
# [1] = molecular target: T1, Vascular endothelial growth factor receptor 2 (Homo sapiens, UniProt P35968); test: Inhibition of recombinant VEGFR2 (unknown origin) using poly(Glu,Tyr)4:1 as substrate assessed as incorporation of [gamma-33P]-ATP into substrate at 10 uM by radiometric assay
# T1 sequence (P35968 whole entry): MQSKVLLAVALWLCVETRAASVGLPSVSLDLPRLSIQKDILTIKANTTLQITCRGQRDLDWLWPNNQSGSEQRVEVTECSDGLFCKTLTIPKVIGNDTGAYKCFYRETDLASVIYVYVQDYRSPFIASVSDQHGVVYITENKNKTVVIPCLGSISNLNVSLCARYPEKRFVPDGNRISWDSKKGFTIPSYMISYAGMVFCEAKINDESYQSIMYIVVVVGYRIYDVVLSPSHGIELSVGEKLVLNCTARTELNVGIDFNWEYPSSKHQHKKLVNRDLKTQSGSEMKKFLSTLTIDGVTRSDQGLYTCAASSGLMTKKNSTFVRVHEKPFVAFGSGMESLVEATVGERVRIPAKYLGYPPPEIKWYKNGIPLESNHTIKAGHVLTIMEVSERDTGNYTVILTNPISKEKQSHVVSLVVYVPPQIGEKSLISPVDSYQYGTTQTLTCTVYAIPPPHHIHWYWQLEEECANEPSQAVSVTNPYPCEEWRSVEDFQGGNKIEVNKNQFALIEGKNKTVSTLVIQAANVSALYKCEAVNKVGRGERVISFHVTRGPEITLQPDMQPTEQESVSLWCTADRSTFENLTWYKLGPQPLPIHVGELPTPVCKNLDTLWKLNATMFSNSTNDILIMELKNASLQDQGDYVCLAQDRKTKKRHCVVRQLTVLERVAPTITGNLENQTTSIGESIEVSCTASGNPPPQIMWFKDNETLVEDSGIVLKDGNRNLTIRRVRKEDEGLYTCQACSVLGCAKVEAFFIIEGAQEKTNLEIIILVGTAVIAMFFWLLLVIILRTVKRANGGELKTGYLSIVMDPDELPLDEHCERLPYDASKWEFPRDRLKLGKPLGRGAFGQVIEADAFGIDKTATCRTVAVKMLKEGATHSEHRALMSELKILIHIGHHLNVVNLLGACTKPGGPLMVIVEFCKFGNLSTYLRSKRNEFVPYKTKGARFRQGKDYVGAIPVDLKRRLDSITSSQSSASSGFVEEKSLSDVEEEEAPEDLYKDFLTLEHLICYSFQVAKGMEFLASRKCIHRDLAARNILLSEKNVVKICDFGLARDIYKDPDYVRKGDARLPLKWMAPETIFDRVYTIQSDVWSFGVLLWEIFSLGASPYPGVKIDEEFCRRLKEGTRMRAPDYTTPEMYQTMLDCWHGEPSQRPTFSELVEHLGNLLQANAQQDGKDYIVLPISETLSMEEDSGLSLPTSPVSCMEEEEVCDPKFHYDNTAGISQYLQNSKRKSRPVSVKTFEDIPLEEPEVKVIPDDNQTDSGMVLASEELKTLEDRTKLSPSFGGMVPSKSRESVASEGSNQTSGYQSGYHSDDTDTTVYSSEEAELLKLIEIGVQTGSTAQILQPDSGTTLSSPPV
# Outline: (§1)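 Radiometric 33PanQinase format: recombinant kinase incubated with [γ-33P]ATP plus unlabeled ATP and kinase substrate; substrate-incorporated label measured by FlashPlate counting; compounds screened at 10 μM each across a 16-kinase panel.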
# [2] = molecular target: T2, Proto-oncogene tyrosine-protein kinase Src (Homo sapiens, UniProt P12931); test: Inhibition of recombinant SRC (unknown origin) using casein as substrate assessed as incorporation of [gamma-33P]-ATP into substrate at 10 uM by radiometric assay; outline: as §1
# [3] = molecular target: T3, Insulin-like growth factor 1 receptor (Homo sapiens, UniProt P08069); test: Inhibition of recombinant IGF1R (unknown origin) using Poly (Glu,Tyr) 4:1 as substrate assessed as incorporation of [gamma-33P]-ATP into substrate at 10 uM by radiometric assay; outline: as §1
# T3 sequence (P08069 31-736 limits assumed): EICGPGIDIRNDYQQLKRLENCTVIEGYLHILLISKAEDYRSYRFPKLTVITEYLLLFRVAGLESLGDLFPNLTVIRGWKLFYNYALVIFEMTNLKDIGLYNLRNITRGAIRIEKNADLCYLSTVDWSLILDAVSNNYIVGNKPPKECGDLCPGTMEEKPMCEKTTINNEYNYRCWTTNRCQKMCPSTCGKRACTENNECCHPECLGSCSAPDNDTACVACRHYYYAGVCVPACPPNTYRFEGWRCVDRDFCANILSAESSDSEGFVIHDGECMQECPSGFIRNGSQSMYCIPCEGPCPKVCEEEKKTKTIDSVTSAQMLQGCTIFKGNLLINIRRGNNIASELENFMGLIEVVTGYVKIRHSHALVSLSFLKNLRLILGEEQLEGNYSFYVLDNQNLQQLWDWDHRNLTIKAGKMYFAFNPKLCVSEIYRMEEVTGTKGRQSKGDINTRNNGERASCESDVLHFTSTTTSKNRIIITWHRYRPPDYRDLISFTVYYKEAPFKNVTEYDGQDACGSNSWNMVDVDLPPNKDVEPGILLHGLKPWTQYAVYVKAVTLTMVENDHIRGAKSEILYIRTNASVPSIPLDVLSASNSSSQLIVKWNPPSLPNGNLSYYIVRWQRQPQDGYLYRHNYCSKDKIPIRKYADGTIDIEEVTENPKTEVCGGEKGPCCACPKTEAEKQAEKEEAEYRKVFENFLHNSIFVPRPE
# T3 sequence (P08069 741-1367 limits assumed): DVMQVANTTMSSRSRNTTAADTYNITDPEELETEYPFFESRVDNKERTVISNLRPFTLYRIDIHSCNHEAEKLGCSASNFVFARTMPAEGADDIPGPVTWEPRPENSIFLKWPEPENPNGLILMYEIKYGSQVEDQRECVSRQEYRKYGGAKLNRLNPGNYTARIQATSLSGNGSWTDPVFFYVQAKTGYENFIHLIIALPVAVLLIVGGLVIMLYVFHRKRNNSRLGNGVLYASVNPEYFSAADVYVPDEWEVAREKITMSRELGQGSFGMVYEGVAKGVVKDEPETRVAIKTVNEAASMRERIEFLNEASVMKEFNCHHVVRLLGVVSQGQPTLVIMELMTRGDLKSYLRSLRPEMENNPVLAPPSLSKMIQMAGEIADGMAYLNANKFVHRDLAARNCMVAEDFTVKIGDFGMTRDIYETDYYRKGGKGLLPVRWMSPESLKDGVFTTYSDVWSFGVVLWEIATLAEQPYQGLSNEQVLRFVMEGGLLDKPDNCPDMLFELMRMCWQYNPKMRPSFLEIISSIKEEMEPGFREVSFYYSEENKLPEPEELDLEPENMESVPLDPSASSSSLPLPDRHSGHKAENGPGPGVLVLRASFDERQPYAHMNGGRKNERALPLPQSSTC
# [4] = molecular target: T4, Focal adhesion kinase 1 (Homo sapiens, UniProt Q05397); test: Inhibition of recombinant FAK (unknown origin) assessed as incorporation of [gamma-33P]-ATP into substrate at 10 uM by radiometric assay; outline: as §1
# [5] = molecular target: T5, ALK tyrosine kinase receptor (Homo sapiens, UniProt Q9UM73); test: Inhibition of recombinant ALK (unknown origin) assessed as incorporation of [gamma-33P]-ATP into substrate at 10 uM by radiometric assay; outline: as §1
# [6] = test system: L5178Y; test: Cytotoxicity against mouse L5178Y cells assessed as growth inhibition by MTT assay; type: functional, cell-based
# Outline: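 L5178Y mouse lymphoma cells; MTT microculture tetrazolium read-out, compared with untreated controls; media with 0.1% EGMME-DMSO as negative control; three independent experiments, each in triplicate.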
# [7] = molecular target: T1, Vascular endothelial growth factor receptor 2; test: Inhibition of recombinant VEGFR2 (unknown origin) using poly(Glu,Tyr)4:1 as substrate assessed as incorporation of [gamma-33P]-ATP into substrate by radiometric assay; outline: as §1
# [8] = molecular target: T2, Proto-oncogene tyrosine-protein kinase Src; test: Inhibition of recombinant SRC (unknown origin) using casein as substrate assessed as incorporation of [gamma-33P]-ATP into substrate by radiometric assay
# [9] = molecular target: Serine/threonine-protein kinase N1 (Homo sapiens, UniProt Q16512); test: Inhibition of recombinant PRK1 (unknown origin) using casein as substrate assessed as incorporation of [gamma-33P]-ATP into substrate by radiometric assay; outline: as §1
# [10] = molecular target: Serine/threonine-protein kinase PLK1 (Homo sapiens, UniProt P53350); test: Inhibition of recombinant PLK1 (unknown origin) using casein as substrate assessed as incorporation of [gamma-33P]-ATP into substrate by radiometric assay
# [11] = molecular target: Serine/threonine-protein kinase pim-1 (Homo sapiens, UniProt P11309); test: Inhibition of recombinant PIM1 (unknown origin) assessed as incorporation of [gamma-33P]-ATP into substrate by radiometric assay; outline: as §1
# [12] = molecular target: Serine/threonine-protein kinase Nek6 (Homo sapiens, UniProt Q9HC98); test: Inhibition of recombinant NEK6 (unknown origin) assessed as incorporation of [gamma-33P]-ATP into substrate by radiometric assay; outline: as §1
# [13] = molecular target: T6, Serine/threonine-protein kinase Nek2 (Homo sapiens, UniProt P51955); test: Inhibition of recombinant NEK2 (unknown origin) assessed as incorporation of [gamma-33P]-ATP into substrate by radiometric assay
# T6 sequence (P51955 whole entry): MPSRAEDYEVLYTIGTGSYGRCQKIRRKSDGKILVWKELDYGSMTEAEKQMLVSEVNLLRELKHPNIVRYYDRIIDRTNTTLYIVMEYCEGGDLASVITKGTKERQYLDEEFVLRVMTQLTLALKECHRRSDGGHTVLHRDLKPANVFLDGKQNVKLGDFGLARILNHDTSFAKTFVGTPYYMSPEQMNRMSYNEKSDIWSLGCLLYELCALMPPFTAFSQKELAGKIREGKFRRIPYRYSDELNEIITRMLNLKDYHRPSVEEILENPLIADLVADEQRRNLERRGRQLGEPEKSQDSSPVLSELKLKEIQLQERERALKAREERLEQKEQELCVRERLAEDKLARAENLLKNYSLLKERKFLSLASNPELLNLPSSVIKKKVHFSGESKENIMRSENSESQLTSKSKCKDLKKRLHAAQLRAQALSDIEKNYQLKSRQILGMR
# [14] = molecular target: Hepatocyte growth factor receptor (Homo sapiens, UniProt P08581); test: Inhibition of wild type MET (unknown origin) assessed as incorporation of [gamma-33P]-ATP into substrate by radiometric assay
# [15] = molecular target: Dual specificity mitogen-activated protein kinase kinase 1 (Homo sapiens, UniProt Q02750); test: Inhibition of wild type MEK1 (unknown origin) assessed as incorporation of [gamma-33P]-ATP into substrate by radiometric assay
# Chain of Dual specificity mitogen-activated protein kinase kinase 1 (Q02750 whole entry): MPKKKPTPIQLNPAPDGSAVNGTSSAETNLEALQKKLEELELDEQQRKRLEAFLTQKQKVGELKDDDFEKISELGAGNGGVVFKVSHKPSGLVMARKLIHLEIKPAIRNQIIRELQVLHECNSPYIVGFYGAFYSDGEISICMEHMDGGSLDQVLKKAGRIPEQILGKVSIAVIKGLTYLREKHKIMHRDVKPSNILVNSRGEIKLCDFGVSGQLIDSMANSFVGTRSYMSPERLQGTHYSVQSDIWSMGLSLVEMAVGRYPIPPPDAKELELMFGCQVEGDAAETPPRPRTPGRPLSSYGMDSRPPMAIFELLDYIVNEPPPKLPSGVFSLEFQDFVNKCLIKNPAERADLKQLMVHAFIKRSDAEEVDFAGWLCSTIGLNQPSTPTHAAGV
# [16] = molecular target: T3, Insulin-like growth factor 1 receptor; test: Inhibition of recombinant IGF1R (unknown origin) using Poly (Glu,Tyr) 4:1 as substrate assessed as incorporation of [gamma-33P]-ATP into substrate by radiometric assay
# [17] = molecular target: T4, Focal adhesion kinase 1; test: Inhibition of recombinant FAK (unknown origin) assessed as incorporation of [gamma-33P]-ATP into substrate by radiometric assay; outline: as §1
# [18] = molecular target: T7, Tyrosine-protein kinase receptor UFO (Homo sapiens, UniProt P30530); test: Inhibition of recombinant AXL (unknown origin) assessed as incorporation of [gamma-33P]-ATP into substrate by radiometric assay
# T7 sequence (P30530 whole entry): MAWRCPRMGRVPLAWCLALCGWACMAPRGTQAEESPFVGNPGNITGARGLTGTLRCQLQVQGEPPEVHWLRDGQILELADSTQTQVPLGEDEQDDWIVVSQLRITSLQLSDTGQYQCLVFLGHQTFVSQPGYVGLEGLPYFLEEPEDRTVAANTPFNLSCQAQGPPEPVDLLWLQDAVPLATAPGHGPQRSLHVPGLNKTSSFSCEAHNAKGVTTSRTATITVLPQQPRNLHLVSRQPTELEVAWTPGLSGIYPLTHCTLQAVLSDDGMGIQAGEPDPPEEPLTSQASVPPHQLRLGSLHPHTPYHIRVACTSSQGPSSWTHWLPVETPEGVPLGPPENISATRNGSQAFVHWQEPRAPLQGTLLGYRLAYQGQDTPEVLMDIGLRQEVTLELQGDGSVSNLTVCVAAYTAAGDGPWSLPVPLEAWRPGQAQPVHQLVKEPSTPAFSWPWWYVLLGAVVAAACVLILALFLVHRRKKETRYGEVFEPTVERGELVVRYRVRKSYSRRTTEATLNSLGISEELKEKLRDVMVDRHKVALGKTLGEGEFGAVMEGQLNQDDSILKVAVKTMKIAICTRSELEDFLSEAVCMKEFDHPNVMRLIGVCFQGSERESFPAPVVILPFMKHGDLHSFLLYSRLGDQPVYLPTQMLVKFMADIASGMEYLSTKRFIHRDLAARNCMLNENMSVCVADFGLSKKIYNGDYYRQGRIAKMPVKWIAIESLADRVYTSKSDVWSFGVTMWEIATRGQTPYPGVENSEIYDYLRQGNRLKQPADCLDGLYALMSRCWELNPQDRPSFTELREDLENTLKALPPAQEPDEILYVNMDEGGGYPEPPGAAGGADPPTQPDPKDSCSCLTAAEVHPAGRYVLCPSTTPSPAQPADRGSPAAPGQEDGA
# [19] = molecular target: Aurora kinase B (Homo sapiens, UniProt Q96GD4); test: Inhibition of recombinant aurora kinase B (unknown origin) using tetra(LRRWSLG) as substrate assessed as incorporation of [gamma-33P]-ATP into substrate by radiometric assay
# Chain of Aurora kinase B (Q96GD4 whole entry): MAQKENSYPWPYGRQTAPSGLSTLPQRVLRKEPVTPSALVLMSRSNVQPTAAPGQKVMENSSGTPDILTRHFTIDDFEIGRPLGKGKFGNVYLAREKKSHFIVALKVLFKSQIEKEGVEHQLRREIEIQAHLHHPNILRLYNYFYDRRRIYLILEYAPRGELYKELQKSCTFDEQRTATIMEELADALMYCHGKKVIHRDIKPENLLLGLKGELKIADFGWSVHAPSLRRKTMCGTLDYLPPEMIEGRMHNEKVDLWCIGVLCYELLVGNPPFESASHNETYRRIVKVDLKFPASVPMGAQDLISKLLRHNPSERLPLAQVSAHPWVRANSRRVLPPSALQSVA
# [20] = molecular target: T8, NUAK family SNF1-like kinase 1 (Homo sapiens, UniProt O60285); test: Inhibition of recombinant ARK5 (unknown origin) assessed as incorporation of [gamma-33P]-ATP into substrate by radiometric assay; outline: as §1
# T8 sequence (O60285 whole entry): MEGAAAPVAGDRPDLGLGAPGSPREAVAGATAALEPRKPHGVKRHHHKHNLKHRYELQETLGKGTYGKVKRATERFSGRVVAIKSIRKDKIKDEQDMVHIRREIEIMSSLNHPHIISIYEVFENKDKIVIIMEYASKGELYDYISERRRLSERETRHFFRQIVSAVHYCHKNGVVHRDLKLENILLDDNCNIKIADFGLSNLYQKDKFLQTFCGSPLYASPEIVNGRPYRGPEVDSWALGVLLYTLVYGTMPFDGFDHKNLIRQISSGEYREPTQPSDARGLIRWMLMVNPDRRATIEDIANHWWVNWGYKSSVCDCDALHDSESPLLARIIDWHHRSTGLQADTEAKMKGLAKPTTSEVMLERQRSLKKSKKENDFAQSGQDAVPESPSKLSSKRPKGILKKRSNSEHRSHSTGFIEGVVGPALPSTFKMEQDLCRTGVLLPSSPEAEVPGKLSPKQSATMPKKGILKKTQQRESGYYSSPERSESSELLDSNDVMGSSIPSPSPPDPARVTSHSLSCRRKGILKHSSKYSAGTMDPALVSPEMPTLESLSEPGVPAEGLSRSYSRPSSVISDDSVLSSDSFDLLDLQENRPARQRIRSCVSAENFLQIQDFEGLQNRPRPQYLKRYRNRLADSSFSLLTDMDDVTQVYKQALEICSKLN
# [21] = molecular target: T5, ALK tyrosine kinase receptor; test: Inhibition of recombinant ALK (unknown origin) assessed as incorporation of [gamma-33P]-ATP into substrate by radiometric assay
# Target sequence in this assay (Q9UM73 whole entry): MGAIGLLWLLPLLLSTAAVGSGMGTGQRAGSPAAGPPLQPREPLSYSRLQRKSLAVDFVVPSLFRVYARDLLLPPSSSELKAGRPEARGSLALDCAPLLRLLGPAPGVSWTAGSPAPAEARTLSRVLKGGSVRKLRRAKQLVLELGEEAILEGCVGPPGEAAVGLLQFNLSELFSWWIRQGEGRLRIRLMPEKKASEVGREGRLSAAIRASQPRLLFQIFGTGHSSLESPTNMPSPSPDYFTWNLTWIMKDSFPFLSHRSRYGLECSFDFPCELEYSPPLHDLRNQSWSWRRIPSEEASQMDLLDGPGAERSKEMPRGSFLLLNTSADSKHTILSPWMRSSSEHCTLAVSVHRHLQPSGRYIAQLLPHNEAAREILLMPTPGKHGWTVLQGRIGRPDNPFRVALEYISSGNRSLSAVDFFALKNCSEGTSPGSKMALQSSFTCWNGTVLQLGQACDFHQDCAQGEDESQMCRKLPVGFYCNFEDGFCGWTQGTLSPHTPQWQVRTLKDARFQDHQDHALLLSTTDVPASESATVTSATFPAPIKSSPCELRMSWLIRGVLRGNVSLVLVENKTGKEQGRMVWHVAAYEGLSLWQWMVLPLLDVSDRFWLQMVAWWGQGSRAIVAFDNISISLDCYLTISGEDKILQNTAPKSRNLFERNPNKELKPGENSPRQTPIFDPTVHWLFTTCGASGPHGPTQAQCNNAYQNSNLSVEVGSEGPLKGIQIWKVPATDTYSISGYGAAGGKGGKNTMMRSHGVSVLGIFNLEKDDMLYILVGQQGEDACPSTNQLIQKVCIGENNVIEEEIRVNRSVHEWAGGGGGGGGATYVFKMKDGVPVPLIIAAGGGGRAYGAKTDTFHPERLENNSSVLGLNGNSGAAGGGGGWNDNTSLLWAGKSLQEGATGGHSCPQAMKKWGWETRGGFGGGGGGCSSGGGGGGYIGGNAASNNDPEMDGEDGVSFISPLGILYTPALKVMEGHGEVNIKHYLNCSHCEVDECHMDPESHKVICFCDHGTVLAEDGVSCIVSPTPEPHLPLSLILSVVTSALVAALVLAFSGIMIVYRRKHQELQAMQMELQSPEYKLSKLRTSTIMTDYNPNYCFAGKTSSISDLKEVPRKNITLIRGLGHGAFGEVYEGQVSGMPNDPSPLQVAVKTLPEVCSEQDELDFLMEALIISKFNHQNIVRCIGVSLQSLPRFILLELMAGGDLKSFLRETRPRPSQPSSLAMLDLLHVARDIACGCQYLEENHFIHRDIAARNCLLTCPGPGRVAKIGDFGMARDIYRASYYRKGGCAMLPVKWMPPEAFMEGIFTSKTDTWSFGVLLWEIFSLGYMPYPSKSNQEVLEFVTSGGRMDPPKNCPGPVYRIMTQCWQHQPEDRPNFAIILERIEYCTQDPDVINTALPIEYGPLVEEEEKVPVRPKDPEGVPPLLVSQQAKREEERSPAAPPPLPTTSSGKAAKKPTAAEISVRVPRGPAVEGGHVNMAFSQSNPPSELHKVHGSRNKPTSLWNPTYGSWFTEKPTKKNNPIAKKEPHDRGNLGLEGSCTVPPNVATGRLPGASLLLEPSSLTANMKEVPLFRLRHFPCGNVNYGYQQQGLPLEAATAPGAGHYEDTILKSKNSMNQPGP
# [22] = molecular target: RAC-alpha serine/threonine-protein kinase (Homo sapiens, UniProt P31749); test: Inhibition of recombinant AKT1 (unknown origin) using GSK3 (14 to 27) as substrate assessed as incorporation of [gamma-33P]-ATP into substrate by radiometric assay; outline: as §1
inhibition [1],inhibition [2],inhibition [3],inhibition [4],inhibition [5],IC50 [7] [µM],IC50 [8] [µM],IC50 [9] [µM],IC50 [10] [µM],IC50 [11] [µM],IC50 [12] [µM],IC50 [13] [µM],IC50 [14] [µM],IC50 [15] [µM],IC50 [16] [µM],IC50 [17] [µM],IC50 [18] [µM],IC50 [19] [µM],IC50 [20] [µM],SMILES,IC50 [6] [µM],also measured
,,,,,3.66,19.7,> 100,> 100,> 100,> 100,> 100,> 100,> 100,3.31,7.78,14.7,> 100,> 100,COc1cc2nc(C)oc2c(C[C@]2(C)[C@@H](C)CC[C@@]3(C)C(C)=CCC[C@@H]23)c1O,> 10,IC50 [21]: 3.38 µM; IC50 [22]: > 100 µM
,,,,,2.22,2.2,> 100,100,62.6,90.8,29.9,40.3,> 100,1.94,3.03,> 100,61,> 100,CC1=CCC[C@H]2[C@](C)(CC3=C(O)C(=O)C=C(NCCC(C)C)C3=O)[C@@H](C)CC[C@@]12C,1.3,IC50 [21]: 0.97 µM; IC50 [22]: 73.2 µM
,,,,,4.81,8.62,> 100,21.7,20.3,7.72,14.7,3.12,> 100,11.8,4.56,13.1,3.89,29.4,COC(=O)c1cc(O)c(O)c(C[C@]2(C)[C@@H](C)CC[C@@]3(C)C(C)=CCC[C@@H]23)c1,> 10,IC50 [21]: 2.19 µM; IC50 [22]: 48.4 µM

# Further lines, the compound ahead of its results:
SMILES,inhibition [1],inhibition [2],inhibition [3],inhibition [4],inhibition [5],IC50 [7] [µM],IC50 [8] [µM],IC50 [9] [µM],IC50 [10] [µM],IC50 [11] [µM],IC50 [12] [µM],IC50 [13] [µM],IC50 [14] [µM],IC50 [15] [µM],IC50 [16] [µM],IC50 [17] [µM],IC50 [18] [µM],IC50 [19] [µM],IC50 [20] [µM],IC50 [6] [µM],also measured
CC1=CCC[C@H]2[C@](C)(CC3=C(O)C(=O)C=C(NCCc4c[nH]c5ccccc45)C3=O)[C@@H](C)CC[C@@]12C,Active,Active,Active,Active,Active,,,,,,,,,,,,,,,3.7,
CSCCCNC1=CC(=O)C(O)=C(C[C@]2(C)[C@@H](C)CC[C@@]3(C)C(C)=CCC[C@@H]23)C1=O,Active,Active,Active,Active,Active,,,,,,,,,,,,,,,1.8,
CC1=CCC[C@H]2[C@](C)(Cc3c4oc(C)nc4cc4nc(C)oc34)[C@@H](C)CC[C@@]12C,,,Active,Active,Active,,,,,,,,,,,,,,,> 10,
CC1=CCC[C@H]2[C@](C)(CC3=C(O)C(=O)C=C(NCCc4ccccc4)C3=O)[C@@H](C)CC[C@@]12C,Active,Active,Active,Active,Active,,,,,,,,,,,,,,,1.1,
CC1=CCC[C@H]2[C@](C)(CC3=C(O)C(=O)C=C(NCCc4ccc(O)cc4)C3=O)[C@@H](C)CC[C@@]12C,Active,Active,Active,Active,Active,,,,,,,,,,,,,,,1.7,
